Two molecules from ChEMBL document CHEMBL1122927, “Metabolism of the nigrostriatal toxin 1-methyl-4-phenyl-1,2,3,6-tetrahydropyridine by liver homogenate fractions” (J Med Chem, 1985) can be followed below.

Holding throughout (type): ADME
Conditions in all cases: microsomes

For data set [1], the species on record is Oryctolagus cuniculus. The experiment in a line: Formation of metabolite by rabbit liver microsomal preparation in absence of NADPH, at 2 hours. The method in brief: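 Rabbit liver microsomes (2–3 mg protein/mL), 100 mM Hepes pH 7.6, 0.5–1.0 mM MPTP, with the NADPH-generating system omitted; 37 °C for 2 h. Stopped with cold acetonitrile and centrifuged. Nor and N-oxide products measured by reverse-phase HPLC at 254 nm as nmol/mL per 2 h.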

The species named for data set [2] is Oryctolagus cuniculus. The data set can be described thus: Formation of metabolite by rabbit liver microsomal preparation in presence of Co-O2 (90:10),at 2 hour. The method in brief:
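Buffer was saturated with CO-O2 (90:10), and incubation ran in sealed vials under that gas. Rabbit liver microsomes (2–3 mg protein/mL), 100 mM Hepes pH 7.6, NADPH-generating system, 0.5–1.0 mM MPTP, 37 °C, 2 h. Stopped with cold acetonitrile. Nor and N-oxide products quantified by reverse-phase HPLC (254 nm) as nmol/mL per 2 h.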
On the technique in general: Liver microsomes are vesicles of endoplasmic reticulum, rich in cytochrome P450 enzymes.

The species entered for data set [3] is Oryctolagus cuniculus. The experiment in a line: Formation of metabolite by rabbit liver microsomal preparation in presence of N2,at 2 hour. A digest of the protocol: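 Incubation under 100% N2, with N2-saturated buffer in sealed vials. Rabbit liver microsomes (2–3 mg protein/mL), 100 mM Hepes pH 7.6, NADPH-generating system, 0.5–1.0 mM MPTP, 37 °C, 2 h. Stopped with ice-cold acetonitrile. Nor and N-oxide products read by reverse-phase HPLC at 254 nm, expressed as nmol/mL per 2 h.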

For data set [4], the species on record is Oryctolagus cuniculus. The experiment in a line: Formation of metabolite by rabbit liver microsomal preparation in presence of NADPH, at 2 hours. The method in brief:
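Male New Zealand white rabbit liver microsomes (100000g pellet, 2–3 mg protein/mL) in 100 mM Hepes pH 7.6 with an NADPH-generating system and 0.5–1.0 mM MPTP, in air, 37 °C, 2 h. Stopped with 2 volumes ice-cold acetonitrile, then centrifuged. Reverse-phase HPLC (acetonitrile/100 mM acetic acid 65:35, pH 5.6, 254 nm) quantified nor and N-oxide peaks as nmol/mL per 2 h.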

The species named for data set [5] is Oryctolagus cuniculus. The experiment in a line: Formation of metabolite by rabbit liver microsomal preparation in presence of SKF525A,at 2 hour. The method in brief: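 Rabbit liver microsomes were preincubated 5 min with SKF 525A (5 × 10⁻⁴ M) before MPTP (0.5–1.0 mM) was added. Run in 100 mM Hepes pH 7.6 with an NADPH-generating system, 2–3 mg protein/mL, 37 °C, 2 h. Stopped with cold acetonitrile. Nor and N-oxide products quantified by reverse-phase HPLC (254 nm) as nmol/mL per 2 h.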

On to `C1=C(c2ccccc2)CCNC1`, for which the Amount of metabolite in the data set listed under Oryctolagus cuniculus [1] was found to be 0 nM ml-1; in the data set listed under Oryctolagus cuniculus [2], 53 nM ml-1; in the data set filed under Oryctolagus cuniculus [3], 16 nM ml-1; in the data set filed under Oryctolagus cuniculus [4], 130 nM ml-1; in the data set filed under Oryctolagus cuniculus [5], 70 nM ml-1.

Turning to `C[N+]1([O-])CC=C(c2ccccc2)CC1` (stereo not given), the Amount of metabolite was found to be 0 nM ml-1 in the data set filed under Oryctolagus cuniculus [1]; 160 nM ml-1 in the data set listed under Oryctolagus cuniculus [2]; 0 nM ml-1 in the data set filed under Oryctolagus cuniculus [3]; 190 nM ml-1 in the data set listed under Oryctolagus cuniculus [4]; 170 nM ml-1 in the data set filed under Oryctolagus cuniculus [5].
